Screening data as filed in PubChem BioAssay.
An excerpt weighted towards active compounds, which were near 9.6% of everything screened.
TNAP inh noacc: blocks human TNAP activity with no phosphate acceptor present. P05186. purified TNAP, CDP-star luminescence, 30 min. AID 1012. 200,000 compounds, 0.26% hits. inhibition, % at 20 µM;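 active = tissue-nonspecific alkaline phosphatase inhibition above about 50% at 20 µM in the single-dose screen, limit read from the data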
Target sequence (P05186 whole entry, looked up): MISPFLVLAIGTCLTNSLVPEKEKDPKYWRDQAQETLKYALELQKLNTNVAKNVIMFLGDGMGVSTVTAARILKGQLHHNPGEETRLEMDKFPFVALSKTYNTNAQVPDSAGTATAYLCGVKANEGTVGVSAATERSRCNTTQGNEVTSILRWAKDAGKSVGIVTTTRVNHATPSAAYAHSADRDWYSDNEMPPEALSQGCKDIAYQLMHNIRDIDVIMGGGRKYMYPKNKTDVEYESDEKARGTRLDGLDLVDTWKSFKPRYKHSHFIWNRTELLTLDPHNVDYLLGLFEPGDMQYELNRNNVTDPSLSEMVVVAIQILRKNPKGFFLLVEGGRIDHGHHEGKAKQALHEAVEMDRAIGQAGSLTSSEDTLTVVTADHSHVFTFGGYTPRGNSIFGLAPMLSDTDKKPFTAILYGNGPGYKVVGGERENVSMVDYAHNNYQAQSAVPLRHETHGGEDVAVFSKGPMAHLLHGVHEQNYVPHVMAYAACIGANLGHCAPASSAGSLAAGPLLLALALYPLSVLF
HCT116 PTEN-null: growth suppressors of cells with PTEN tumor suppressor deletion. viability, % at 10 µM. 140,000 compounds, 1.2% hits. HCT116 PTEN-null viability, CellTiter-Glo, 60 h; stronger effect = lower value;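 active = viability at or below a set limit, 4 SD under the median of all tested compounds, cut at about 3.7% in these data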;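 note: PTEN knockout HCT116 line with beta catenin targeted HCT116 as companion control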
TNAP inh hiacc: TNAP (human) inhibition, high acceptor. P05186. purified TNAP, CDP-star luminescence, 1 M DEA. inhibition, % at 20 µM. 200,000 compounds, 0.03% hits;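 active = over 50% inhibition of tissue-nonspecific alkaline phosphatase at 20 µM in the single-dose screen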
Lmaj promast: reduces viability of Leishmania major promastigotes. AID 1063. resazurin fluorescence viability. inhibition, % at 10 µM. 200,000 compounds, 9% hits; in the data active = inhibition above about 50%;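 note: promastigotes grown with compound for 44 hours at 28 °C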
HCT116 bCat-KO: beta-catenin-lacking colon tumor cell growth suppression; HCT116 beta-catenin knockout viability, CellTiter-Glo, 60 h; stronger effect = lower value; viability, % at 10 µM; 140,000 compounds, 1.5% hits;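 active = viability at or under a set limit, the compound median less 4 SD, cut at about 6% in these data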
TNAP act hiacc: increases human TNAP activity under high phosphate acceptor concentration. P05186. purified TNAP, CDP-star luminescence, 1 M DEA, 30 min; stronger effect = higher value; 0 = EDTA background, 1 = DMSO-only activity. activation factor at 20 µM. 200,000 tested, under 10 active;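 active = activation factor at least 2 at 20 µM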
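Dosing: 20 µM single point. System: human TNAP. Amount: TNAP 1/800 final. Incubation: 30 min, room temperature. Read-out: TNAP activation factor scaled between EDTA and DMSO control wells. Signal: luminescence from CDP-star hydrolysis. Medium: 1 M DEA, pH 9.8, Mg2+, Zn2+. Control set: EDTA negative control, DMSO positive control.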
Hits are given with their value; 0 = inactive; - = not tested or not shown.

SMILES	TNAP inh noacc	HCT116 PTEN-null	TNAP inh hiacc	Lmaj promast	HCT116 bCat-KO	TNAP act hiacc
N/C(=N\OC(=O)/C=C/c1ccccc1)c1ccccc1	0	0	0	0	0	0
COc1ccc(Cl)cc1NC(=O)CNc1ccccc1CN(C)C1CCCCC1	0	-	0	96	-	0
CC(C)(C)C1CC=C2C(C#N)=C(N)C(C#N)(C#N)C(c3cccs3)C2C1 (stereo unspecified)	0	-	0	0	-	0
COc1ccc(C2CC(=O)C3=C(C2)Nc2ccccc2NC3c2coc3ccccc3c2=O)cc1OC (stereo unspecified)	0	0	0	92.7	0	0
O=C(COc1ccc2ccccc2c1CN1CCOCC1)N1CCc2ccccc21	0	0	0	60	0	0
O=C(Cc1ccccc1)Nc1cc(Cl)ccc1Sc1ccccc1	0	0	0	60	0	0
CCOC(=O)C1CCN(Cc2cnc(NC(=O)OC)s2)CC1	0	0	0	0	0	0
CCN(CC)c1ccc(/C=C/C(=O)C2C(=O)C=C(C)OC2=O)cc1 (stereo unspecified)	0	-	0	0	-	0
CC(=O)OCCNc1cc(SCc2ccco2)c2nonc2c1[N+](=O)[O-]	0	1.0	0	0	1.1	0
O=C(N/N=C1/C(=O)c2cccc3cccc1c23)c1ccc(Cl)cc1	0	0	0	57	0	0
Cc1ccc(CCc2nnc(SCC(=O)Nc3ccccc3Cl)n2-c2ccccc2)o1	0	0	0	0	0	0
CCN(CC)S(=O)(=O)c1cc(NC(=O)C(CC(C)C)NC(N)=O)ccc1C (stereo unspecified)	0	-	0	0	-	0
C=CCc1ccc(OCCCCNC(C)CC)c(OC)c1 (stereo unspecified)	0	0	0	89.8	0	0
Cc1c(NC(=O)c2ccc(CN3CCc4ccccc4C3)cc2)c(=O)n(-c2ccccc2)n1C	0	0	0	0	0	0
Cc1ccccc1OCCN1CCC(Cc2ccccc2)CC1	0	-	0	82	-	0
CC(=O)N(C)C1=C(N2CCOCC2)C(=O)c2ccccc2C1=O	0	0.8	0	94.9	0.7	0
CCOc1cccc(OCCOCCN2CCCC2)c1	0	0	0	0	0	0
CC(C)N1CCC(N2CCN(Cc3ccc(-c4ccc(Cl)cc4)o3)CC2CCO)CC1 (stereo unspecified)	0	-	0	88	-	0
CCN(CC)S(=O)(=O)c1ccc(OC)c(NC(=S)Nc2cccc(C)c2)c1	0	0	0	98	0	0
CN(C(=O)c1ccc(COc2ccccc2Br)o1)c1ccccc1	0	-	0	0	-	0
O=C(Nc1ccccc1)Nc1ccccc1-n1ccnc1	0	-	0	80	-	0
O=C(COc1c(Cl)cc(Cl)cc1Cl)c1ccc(Cl)cc1	0	0	0	0	0	0
O=C(CNC(=O)c1cccc(F)c1)N/N=C/c1cc(Br)ccc1OC(=O)/C=C/c1ccco1	0	0	0	84	0	0
CCOc1ccc(NC(=O)Cc2ccccc2)cc1	0	0	0	0	0	0
CC(=O)c1ccc(N2CCN(C(C)C(=O)NC3CCCc4ccccc43)CC2)cc1 (stereo unspecified)	0	0	0	0	0	0
SMILES	TNAP inh noacc	HCT116 PTEN-null	TNAP inh hiacc	Lmaj promast	HCT116 bCat-KO	TNAP act hiacc
COc1cccc(CC2(CO)CCN(Cc3ccc4cccc(F)c4n3)CC2)c1	0	-	0	80.4	-	0
N/C(Cc1ccccc1Sc1ccccc1)=N\O	0	0	0	0	0	0
CC(=O)c1c(C)n(CC(=O)NCc2ccco2)c2ccccc12	0	-	0	0	-	0
Cc1cc(C)n(-c2nc(C)nc(NCc3ccccc3)n2)n1	0	0	0	59.3	0	0
CC(C)C(C(=O)O)N1CCS(=O)(=O)CC1 (stereo unspecified)	0	-	0	0	-	0
Cc1ccc(N/N=C/c2cccnc2)cc1	0	0	0	76	0	0
COc1cccc(N/C(SCc2ccccc2C)=C(/C#N)C(=O)NCc2cccs2)c1	0	0	0	0	0	0
O=C(CCCCn1c(=O)[nH]c2ccccc2c1=O)N1CCN(c2cccc(C(F)(F)F)c2)CC1	0	0	0	82	0	0
COc1ccc(CNCc2cn(-c3cccc(F)c3)nc2-c2ccc(C)o2)cc1	0	-	0	95.9	-	0
Fc1ccc(C(c2nnnn2C2CCCC2)N2CCN(Cc3ccccc3)CC2)cc1 (stereo unspecified)	0	0	0	0	0	0
O=C(C1=C[C@H](c2ccccc2)C[C@H](OCc2ccc(CO)cc2)O1)N1CCOCC1	0	-	0	0	-	0
CCCC(=O)NC(NC(=S)Nc1ccc(S(N)(=O)=O)cc1)C(Cl)(Cl)Cl (stereo unspecified)	0	0	0	0	0	0
COc1cccc2sc(NC(=O)c3ccc(S(=O)(=O)N4CCOCC4)cc3)nc12	0	0	0	51.5	0	0
Cc1cccc(N2CCN(C(=O)Cn3ccc4ccccc4c3=O)CC2)c1C	0	0	0	91	0	0
O=C(N/N=C\c1cc(Br)ccc1O)c1ccc(S(=O)(=O)N2CCCCC2)cc1	0	0	0	98	0	0
Cc1ccc(NCC(=O)N/N=C/c2ccc(OC(=O)c3ccco3)cc2)cc1	0	0	0	0	0	0
COc1ccc(C2NC(=O)CS2)cc1OC (stereo unspecified)	0	0	0	0	0	0
O=S(=O)(c1ccccc1)c1nc(Nc2ccccc2N2CCOCC2)sc1Cl	0	0	0	56	0	0
CC(C)c1ccc(NC(=O)NC2CC3CCC(C2)N3Cc2cccs2)cc1 (stereo unspecified)	0	-	0	73	-	0
COc1ccc(-c2[nH]c3ccccc3c2SCCNC(=O)c2ccccc2)cc1	0	0	0	0	0	0
Cc1ccc2[nH]c3c(c2c1)CN(C(=O)CN1c2ccc(F)cc2CCC1C)CC3 (stereo unspecified)	0	0	0	0	0	0
CC(C)C(=O)N(c1cc2sc(=O)oc2c2ccccc12)S(=O)(=O)c1cccs1	0	0	0	50	0	0
Clc1ccc(NNc2ccnc3cc(Cl)ccc23)cc1	0	0	0	0	0	0
Cc1ccccc1NC(NC(=O)c1cccs1)C(Cl)(Cl)Cl (stereo unspecified)	0	0	0	72.4	0	0
S=C(NCC1CCCO1)NC12CC3CC(CC(C3)C1)C2 (stereo unspecified)	0	-	0	62	-	0
SMILES	TNAP inh noacc	HCT116 PTEN-null	TNAP inh hiacc	Lmaj promast	HCT116 bCat-KO	TNAP act hiacc
O=C(O)Cc1sc(Nc2ccc(F)cc2)nc1-c1cccs1	0	-	0	0	-	0
O=C(CSc1nncs1)Nc1cc(-c2ccccc2)nn1-c1ccccc1	0	0	0	51	0	0
CCC1(C)Cc2c(sc3nc(NN)n(C)c(=O)c23)CO1 (stereo unspecified)	0	0	0	95	0	0
COc1ccc(C(=O)Nc2ccccc2C(=O)NC(C(=O)NCc2ccco2)C(C)C)cc1 (stereo unspecified)	0	2.0	0	0	1.2	0
Cc1cc2nc(-c3ccc(SCc4ccc(C#N)cc4)nc3)[nH]c2cc1C	0	0	0	62	0	0
CCN(CC)S(=O)(=O)c1cccc(C(=O)N/N=C/c2ccc([N+](=O)[O-])o2)c1	0	-	0	100	-	0
CCCCNS(=O)(=O)c1ccc(NC(=O)c2c(-c3ccccc3Cl)noc2C)cc1	0	0	0	0	0	0
Cc1ccc(NC(=O)COC(=O)CCc2nc3ccccc3c(=O)[nH]2)cc1Cl	0	-	0	0	-	0
CCCCn1c(/C=C/c2ccco2)nc2ccccc21	0	0	0	63.4	0	0
